Measured values published in ChEMBL document CHEMBL5252539, “In vitro biological evaluation of new antimycobacterial salicylanilide-tuftsin conjugates” (Eur J Med Chem, 2017).
Values after ≈ are worked out from the molar mass of the structure shown. Active and inactive are the calls of the source. The calls are words filed in the database; no cut-off is given here. *1 amine or outer side, *2 acyl side, *3 side chain or, on linkers, in order; H or OH if unused. Where a SMILES comes first, the peptide text is derived from it. [ ]: non-standard residue; d: D form. The star is where a group is joined. X1 = C/C(=N\OCC(=O)[*:2])c1ccc(N[*:1])cc1; Benzoyl(5-Br-2-OH) = O=C(c1cc(Br)ccc1O)*

Key:
[1] = test system: Mycobacterium tuberculosis; assay: Antimycobacterial activity against isoniazid and rifampicin resistant Mycobacterium tuberculosis A8 ATCC 35822 assessed as reduction in bacterial growth after 28 days by serial dilution method; assay type: functional; conditions: A8 ATCC 35822, 672 h, time 28 day
In short: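 Broth MIC in Sula semisynthetic medium, pH 6.5; 4-week incubation, with 21-day values […] where indicated. Drug-free inoculated bacteria served as growth control. MIC also expressed as drug content (µg/mL) = MIC (µM) × average SAL molar mass × number of SAL per conjugate / 1000.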

[2] = test system: Mycobacterium tuberculosis; assay: Antimycobacterial activity against isoniazid and rifampicin resistant Mycobacterium tuberculosis A8 ATCC 35822 assessed as reduction in colony forming unit after 28 days by serial dilution method; assay type: functional, organism-based; conditions: time 28.0 day
In short: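 After the 4-week MIC incubation in Sula semisynthetic medium (pH 6.5), growth inhibition confirmed by plating on Löwenstein-Jensen solid medium and counting colony forming units.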

Row | Compound | MIC [1] [µM] | Activity [2]
1 | O=C(Nc1ccc(Cl)c(Cl)c1)c1cc(Cl)ccc1O | 1.6 (≈ 0.507 µg/mL) | 
2 | O=C(Nc1ccc(C(F)(F)F)cc1)c1cc(Cl)ccc1O | 1.6 (≈ 0.505 µg/mL) | 
3 | O=C(Nc1ccc(C(F)(F)F)cc1)c1cc(Br)ccc1O | 2.8 (≈ 1.01 µg/mL) | 
4 | CC(=O)c1ccc(NC(=O)c2cc(Cl)ccc2O)cc1 | 17.3 (≈ 5.01 µg/mL) | Active
5 | O=C(Nc1ccc(Cl)c(Cl)c1)c1cc(Br)ccc1O | 2.8 (≈ 1.01 µg/mL) | 
6 | C/C(=N\OCC(=O)NCC(=O)N[C@@H](Cc1ccccc1)C(=O)N[C@@H](CC(C)C)C(=O)NCC(=O)N[C@H](C(=O)N[C@@H](CCCCN)C(=O)N1CCC[C@H]1C(=O)N1CCC[C@H]1C(=O)N[C@@H](CCCNC(=N)N)C(=O)O)[C@@H](C)O)c1ccc(NC(=O)c2cc(Br)ccc2O)cc1 | 73.5 (≈ 100 µg/mL) | 
7 | C/C(=N\OCC(=O)N[C@H](C(=O)N[C@@H](CCCCN)C(=O)N1CCC[C@H]1C(=O)N1CCC[C@H]1C(=O)N[C@@H](CCCNC(=N)N)C(=O)O)[C@@H](C)O)c1ccc(NC(=O)c2cc(Br)ccc2O)cc1 | 101 (≈ 100 µg/mL) | 
8 | O=Cc1ccc(O)c(C(=O)Nc2ccc(C(F)(F)F)cc2)c1 | 64.7 (≈ 20 µg/mL) | Active
9 | CC(=O)c1ccc(NC(=O)c2cc(Br)ccc2O)cc1 | 15 (≈ 5.01 µg/mL) | Active
10 | C/C(=N\OCC(=O)NCC(=O)N[C@@H](Cc1ccccc1)C(=O)N[C@@H](CC(C)C)C(=O)NCC(=O)N[C@H](C(=O)N[C@@H](CCCCN)C(=O)N1CCC[C@H]1C(=O)N[C@@H](CCCNC(=N)N)C(=O)O)[C@@H](C)O)c1ccc(NC(=O)c2cc(Br)ccc2O)cc1 | 79.1 (≈ 100 µg/mL) | 
11 | C/C(=N\OCC(=O)NCC(=O)N[C@@H](Cc1ccccc1)C(=O)N[C@@H](CC(C)C)C(=O)NCC(=O)N[C@H](C(=O)N[C@@H](CCCCN)C(=O)N1CCC[C@H]1C(=O)N[C@@H](CCCCN)C(=O)NCC(N)=O)[C@@H](C)O)c1ccc(NC(=O)c2cc(Br)ccc2O)cc1 ({Benzoyl(5-Br-2-OH)}-[X1]GFLGTKPKG-NH2) | 77.4 (≈ 100 µg/mL) | Active
12 | C/C(=N\OCC(=O)NCC(=O)N[C@@H](Cc1ccccc1)C(=O)N[C@@H](CC(C)C)C(=O)NCC(=O)N[C@H](C(=O)N[C@@H](CCCCN)C(=O)N1CCC[C@H]1C(=O)N[C@@H](CCCCN)C(=O)NCC(=O)O)[C@@H](C)O)c1ccc(NC(=O)c2cc(Br)ccc2O)cc1 ({Benzoyl(5-Br-2-OH)}-[X1]GFLGTKPKG-OH) | 77.3 (≈ 100 µg/mL) | Active
13 | C/C(=N\OCC(=O)N[C@H](C(=O)N[C@@H](CCCCN)C(=O)N1CCC[C@H]1C(=O)N[C@@H](CCCCN)C(=O)NCC(N)=O)[C@@H](C)O)c1ccc(NC(=O)c2cc(Br)ccc2O)cc1 ({Benzoyl(5-Br-2-OH)}-[X1]TKPKG-NH2) | 109 (≈ 100 µg/mL) | Active
14 | C/C(=N\OCC(=O)N[C@H](C(=O)N[C@@H](CCCCN)C(=O)N1CCC[C@H]1C(=O)N[C@@H](CCCCN)C(=O)NCC(=O)O)[C@@H](C)O)c1ccc(NC(=O)c2cc(Br)ccc2O)cc1 ({Benzoyl(5-Br-2-OH)}-[X1]TKPKG-OH) | 109 (≈ 100 µg/mL) | Active
15 | C/C(=N\OCC(=O)N[C@H](C(=O)N[C@@H](CCCCN)C(=O)N1CCC[C@H]1C(=O)N[C@@H](CCCNC(=N)N)C(=O)O)[C@@H](C)O)c1ccc(NC(=O)c2cc(Br)ccc2O)cc1 ({Benzoyl(5-Br-2-OH)}-[X1]TKPR-OH) | 112 (≈ 100 µg/mL) | Active
16 | NNC(=O)c1ccncc1 [ISONIAZID] | 7.3 (≈ 1 µg/mL) | Active
